Experimental data reported in ChEMBL document CHEMBL3286104, “Synthesis and structure-activity relationship studies in serotonin 5-HT4 receptor ligands based on a benzo[de][2,6]naphthridine scaffold” (Eur J Med Chem, 2014).

What was measured:
[1] = molecular target: 5-hydroxytryptamine receptor 4 (Cavia porcellus, UniProt O70528); experiment: Displacement of [3H]GR113808 from Dunkin-Hartley guinea pig brain striatum 5HT4R after 30 mins
How it was run: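 Striatal crude membranes from decapitated guinea pigs, diluted in 50 mM Hepes pH 7.4, were incubated with [3H]17 (0.2 nM final) at 37 °C for 30 min. Separation by rapid filtration on PEI-treated GF/B filters, then scintillation counting. Nonspecific binding was defined with 30 µM 5-HT. Ki was derived as IC50/(1+L/Kd). Mean ± SEM of 3 independent determinations run in duplicate.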

[2] = molecular target: T1, 5-hydroxytryptamine receptor 4 (Homo sapiens, UniProt Q13639); experiment: Antagonist activity at Rluc-tagged human 5HT4R expressed in human SH-SY5Y cells assessed as inhibition of serotonin-induced receptor/Gbeta1 coupling by BRET assay; format: cell-based
How it was run: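 Cell-free BRET on enriched membranes (5 µg protein in PBS) from […] neuroblastoma cells retrovirally co-expressing Rluc-tagged human 5-HT4R and RGFP-fused Gβ1. Coupling was induced with 100 nM serotonin and inhibited by ligand at 8 log-spaced concentrations. IC50 for 50% inhibition of coupling was computed from the concentration-inhibition curves.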

[3] = molecular target: T1, 5-hydroxytryptamine receptor 4; experiment: Partial agonist activity at Rluc-tagged human 5HT4R expressed in human SH-SY5Y cells assessed as effect on serotonin-induced receptor/Gbeta1 coupling by BRET assay; format: cell-based
How it was run: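 BRET on membranes (5 µg protein in PBS) from […] cells co-expressing Rluc-human 5-HT4R and RGFP-Gβ1, with ligand at 10 µM. The baseline recorded without ligand was subtracted, and the BRET ratio was expressed relative to that obtained with 10 µM serotonin. Means ± SEM of 3 determinations.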

T1 sequence (Q13639 whole entry, the tested form may be a part): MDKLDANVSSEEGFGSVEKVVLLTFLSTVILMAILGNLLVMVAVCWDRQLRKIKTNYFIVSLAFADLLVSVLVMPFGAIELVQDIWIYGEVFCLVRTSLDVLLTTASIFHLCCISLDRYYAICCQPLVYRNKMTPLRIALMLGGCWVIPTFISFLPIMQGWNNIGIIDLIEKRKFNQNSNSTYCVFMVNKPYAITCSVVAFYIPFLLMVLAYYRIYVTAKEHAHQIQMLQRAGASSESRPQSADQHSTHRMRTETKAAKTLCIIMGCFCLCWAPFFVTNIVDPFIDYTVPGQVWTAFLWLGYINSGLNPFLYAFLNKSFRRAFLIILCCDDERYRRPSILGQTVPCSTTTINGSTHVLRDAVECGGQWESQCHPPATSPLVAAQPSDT
Sequence of 5-hydroxytryptamine receptor 4 (Cavia porcellus, UniProt O70528) (O70528 whole entry): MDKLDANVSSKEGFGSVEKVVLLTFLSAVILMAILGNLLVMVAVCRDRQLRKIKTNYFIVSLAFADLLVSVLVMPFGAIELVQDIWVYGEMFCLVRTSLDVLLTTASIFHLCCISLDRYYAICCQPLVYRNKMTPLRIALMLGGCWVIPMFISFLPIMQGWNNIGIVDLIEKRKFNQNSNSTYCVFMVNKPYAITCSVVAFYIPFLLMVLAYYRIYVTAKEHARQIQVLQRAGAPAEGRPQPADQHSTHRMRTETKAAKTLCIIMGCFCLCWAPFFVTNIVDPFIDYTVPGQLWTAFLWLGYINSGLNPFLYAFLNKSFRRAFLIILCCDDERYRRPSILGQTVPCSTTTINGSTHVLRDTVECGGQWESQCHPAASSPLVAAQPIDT

Ki [1] [nM]	IC50 [2] [nM]	IC50 [3] [nM]	Compound
283	916	–	COc1cc2c3c(cccc3n1)CN(CCCN1CCCCC1)C2=O
44	110	–	COc1cc2c3c(cccc3n1)C(=O)N(CCCN1CCCCC1)C2=O
563	–	195	O=C1c2cc(Cl)nc3cccc(c23)CN1CCCN1CCCCC1
105	453	–	O=C1c2cccc3nc(Cl)cc(c23)C(=O)N1CCCN1CCCCC1
> 1000	–	–	O=C1c2cccc3nc(N4CCCC4)cc(c23)C(=O)N1CCCN1CCCCC1
344	–	–	O=C1c2cccc3nc(N4CCCCC4)cc(c23)C(=O)N1CCCN1CCCCC1

Continued, compound first:

Compound	Ki [1] [nM]	IC50 [2] [nM]	IC50 [3] [nM]
COc1cc(C(=O)OCCCN2CCCCC2)c2ccccc2n1	52	203	–
COc1cc(C(=O)NCCCN2CCCCC2)c2ccccc2n1	> 1000	–	–
O=C1c2cc(N3CCCC3)nc3cccc(c23)CN1CCCN1CCCCC1	> 1000	–	–
COc1cc(N)c(Cl)cc1C(=O)OCCCN1CCCCC1	19	–	49
